A short description of this data set: Toxicity liver stage against HepG2, at 10uM. The class given is cell-based. Details: test concentration 10 uM, cell line HepG2-A16-CD81EGFP. The note with it: human, HepG2-A16-CD81EGFP cells; read-out: INHIBITION
In a few lines:
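Uninfected HepG2-A16-CD81EGFP cells, 3 × 10^3 per well, 1536-well, plated on prespotted compound at 10 μM final, parasite-free screening media added to match infected plates; puromycin 10 μM positive, DMSO 0.5% negative; run in parallel with 48 h PbLuc assay at 37 °C, 5% CO2; viability by CellTiter-Glo luminescence, normalized to controls.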
Take `CN1CCN(c2ccc(NS(=O)(=O)c3ccc(Br)s3)cc2C(=O)O)CC1`: the cytotoxicity at 10 µM was -4.5%.

In the case of `c1ccc(CNc2nc(N3CCOCC3)nc3nccnc23)cc1`, the cytotoxicity at 10 µM amounted to 10.5%.

As for `Cc1nn(C)cc1C1SCC(=O)Nc2c1c(O)nn2C(C)C` (stereo not given), the cytotoxicity at 10 µM was determined as 1.04%.

On to `Cc1cc(CN2CCC(CNS(=O)(=O)c3ccccc3Cl)CC2)c(C)o1`, for which the cytotoxicity at 10 µM was 9.51%.

`CCN1CCN(C(=O)Cn2nc(C(F)(F)F)c(Br)c2C2CC2)CC1`: the cytotoxicity at 10 µM was -8.78%.

As to `CC1(C)CC2(CCO1)NC(=O)c1cc(Br)ccc1-n1nnnc12` (stereo not given), the cytotoxicity at 10 µM worked out at 5.97%.

Turning to `Cc1ccc(CNC(=O)c2nn(C)c3c2CS(=O)(=O)CC3)o1`, the cytotoxicity at 10 µM amounted to 6.14%.

Turning to `COc1ccccc1CNC(=O)Cn1ncc2c1c(C)nn2C`, the cytotoxicity at 10 µM came out at 10.6%.

On to `Cc1nn(C)cc1CN1CCc2nc3sccc3c(=O)n2CC1`, for which the cytotoxicity at 10 µM was -1.87%.

Take `CC1(C)O[C@@](C)([C@H]2CC3(CCN(c4cnccn4)CC3)CO2)CC[C@@H]1O`: the cytotoxicity at 10 µM stood at 5.53%.

Regarding `CN(c1cccnn1)[C@@H]1CC[C@@H]2CN(Cc3cccc(C(=O)O)c3)C[C@@H]21`, the cytotoxicity at 10 µM worked out at 6.17%.

Turning to `Cn1nccc1C(=O)N1CCC(c2ncc(Cl)cc2S(C)(=O)=O)CC1`, the cytotoxicity at 10 µM came to 7.91%.

With `Cc1cnc(CC2COCCN(C(=O)CN3CCCCC3)C2)cn1` (stereo not given), the cytotoxicity at 10 µM is -3.22%.

For `Cc1cc(-c2cnc(C(C)C)nc2CN(C)C(=O)c2ccccn2)on1`, the cytotoxicity at 10 µM was 2.47%.

As for `Cc1cccc(CN2CCC(c3nnsc3S(C)(=O)=O)CC2)n1`, the cytotoxicity at 10 µM is -8.69%.

Turning to `C=Cn1ncc(CN2C[C@@H]3CCCN3C[C@@H]2CCSC)c1C`, the cytotoxicity at 10 µM came out at 0.026%.

As to `c1ncc(Nc2nccc(C3CCCCN3CC3CCCCC3)n2)cn1` (stereo not given), the cytotoxicity at 10 µM came to 3.32%.

With `CN(Cc1ccc(F)cc1)CC1(O)CCN(C(=O)c2cccn2C)C1` (stereo not given), the cytotoxicity at 10 µM was -3.19%.

With `CCOc1ccc(Cl)c(C(=O)NC(Cc2ccccc2)C(N)=O)n1` (stereo not given), the cytotoxicity at 10 µM is 15.4%.

Take `CCOc1ncccc1CNS(=O)(=O)c1ccc2c(c1)CCC2`: the cytotoxicity at 10 µM amounted to 13.3%.

For the compound `COc1ccc(CNC2CCc3ncnn3C2)cc1OCC1CC1` (stereo not given), the cytotoxicity at 10 µM is -8.74%.

For `CC(O)(CNC(=O)NCCc1ccc2c(c1)CCO2)c1ccsc1` (stereo not given), the cytotoxicity at 10 µM amounted to 7.4%.

Turning to `Cc1ccoc1C(=O)NCC(c1ccccc1Cl)N1CCOCC1` (stereo not given), the cytotoxicity at 10 µM came out at 8.21%.

Regarding `Cc1nc(C(=O)N(C)C)nn1-c1ccccc1C(C)C`, the cytotoxicity at 10 µM is -0.665%.

On to `CCNC(=O)NC(=O)C(C)N1CCCc2cc(OC)ccc2C1` (stereo not given), for which the cytotoxicity at 10 µM was determined as 9.86%.

With `Cc1ncc(CN(C)c2nc3c(cnn3C(C)(C)C)c(=O)[nH]2)s1`, the cytotoxicity at 10 µM was -19.2%.

In the case of `Cn1cnnc1C1CCCN1C(=O)Nc1cccc(OC(F)F)c1` (stereo not given), the cytotoxicity at 10 µM was 8.25%.

For `Cc1cc(NC(=O)C(C)Nc2ccn(Cc3ccccn3)n2)on1` (stereo not given), the cytotoxicity at 10 µM was -2.06%.

As to `O=S(=O)(Cc1ccc(F)cc1)NCCc1nnc2n1CCC2`, the cytotoxicity at 10 µM was 17.2%.

With `CCOC(=O)CCNC(=O)c1cc(Cl)cc2cccnc12`, the cytotoxicity at 10 µM came to 15%.

With `O=C(NCC(CO)Cc1cccc(OC(F)(F)F)c1)c1cnccn1` (stereo not given), the cytotoxicity at 10 µM came out at 7.66%.

As to `Cc1ccc(CS(=O)(=O)Cc2nc(N)nc(N(C)C)n2)cc1`, the cytotoxicity at 10 µM was 3.13%.

`CC(C)(C)c1cnc(CN2CCC(NC(=O)C3CCOCC3)CC2)o1`: the cytotoxicity at 10 µM was -11.9%.

Regarding `O=C(NCc1ccncc1)N(Cc1ccccc1F)C1CC1`, the cytotoxicity at 10 µM was -3.32%.

With `CC(=O)N1CCCN(Cc2csc(-c3ncccn3)n2)CC1`, the cytotoxicity at 10 µM is 7.08%.

`CCn1cnnc1C1CCN(C(=O)c2ccc3cc[nH]c3c2)CC1`: the cytotoxicity at 10 µM came out at 5.16%.

As to `CS(=O)(=O)NC1CCc2[nH]c(=O)ccc2C1` (stereo not given), the cytotoxicity at 10 µM amounted to 3.46%.

In the case of `CN1CCN(Cc2cn3c(n2)CN(Cc2cccnc2)CC3)CC1`, the cytotoxicity at 10 µM amounted to 5.25%.

Turning to `CN1CC(=O)N(c2cccc(F)c2)CC12CCNC2` (stereo not given), the cytotoxicity at 10 µM is 6.23%.

For `Cc1cc(C)c2c(N3CCC(C(=O)N4CCOCC4)CC3)ncnc2n1`, the cytotoxicity at 10 µM was -11.1%.

`Cc1nc(-c2ccncc2)ncc1C(C)NC(=O)CN1CCOC1=O` (stereo not given): the cytotoxicity at 10 µM was found to be 3.11%.

As for `COc1ccccc1CCc1nc(CC2CCN(C)CC2)no1`, the cytotoxicity at 10 µM is 7.71%.

`CCNC(=O)c1ccnc(N2CCCC(COc3ccccc3C)C2)c1` (stereo not given): the cytotoxicity at 10 µM came out at 2.08%.

In the case of `CN(Cc1cccc2ncccc12)C(=O)CCn1ccc(=O)[nH]c1=O`, the cytotoxicity at 10 µM is -134%.

As for `c1ccc(CN(Cc2ncc[nH]2)Cc2nccs2)cc1`, the cytotoxicity at 10 µM was 6.35%.

In the case of `CCCc1nc(N2CCCN(c3ncccn3)CC2)c2cnn(C)c2n1`, the cytotoxicity at 10 µM is -1.18%.

As to `COc1ccc(CN(C)C2CCN(S(C)(=O)=O)CC2)c2cccnc12`, the cytotoxicity at 10 µM was determined as 98.9%.

Turning to `N#CC1(c2ccccc2)CCN(C(=O)C2CCCN(C(N)=O)C2)CC1` (stereo not given), the cytotoxicity at 10 µM is -22.2%.

For the compound `CS(=O)(=O)NCC(=O)N[C@H]1CN(c2cnccn2)C[C@@H]1C1CC1`, the cytotoxicity at 10 µM was -7.24%.

`CN(C)CC1(O)CCN(C(=O)c2cnc(-c3cccnc3)nc2)C1` (stereo not given): the cytotoxicity at 10 µM was 5.75%.

Turning to `CCc1cc(N2CCN3CCCCC3C2)n2nccc2n1` (stereo not given), the cytotoxicity at 10 µM is -1.12%.

With `C[C@@H]1CN(C(=O)c2cc(Cn3cnc4ccccc43)on2)C[C@H](C)O1`, the cytotoxicity at 10 µM is 1.69%.

On to `CN(Cc1ccon1)C1CCN(c2cccc(-c3cscn3)c2)CC1`, for which the cytotoxicity at 10 µM is -3.96%.

Regarding `Cc1cccc2[nH]c(C3CCN(C(=O)c4ccc[nH]4)CC3)nc12`, the cytotoxicity at 10 µM came out at 6.01%.

On to `O=c1cc(-c2cccnc2)nc(-c2ccc(CN3CC[C@H](O)C3)cc2)[nH]1`, for which the cytotoxicity at 10 µM is 3.98%.

On to `CCNC(=O)[C@@H]1C[C@H](N)CN1C(=O)CCc1ccc(C)c(C)c1`, for which the cytotoxicity at 10 µM is 3.45%.

In the case of `COc1ccc(CN(CC2CCCO2)C(=O)CN2CCCCC2=O)cc1` (stereo not given), the cytotoxicity at 10 µM was -0.645%.

Consider `COc1cccc(-c2nc3c([nH]2)CC(C)(C)CNC3=O)c1OC`, for which the cytotoxicity at 10 µM was -5.82%.

As for `CCOc1ccc(Cc2c(O)nc(SC)n(-c3ccccc3)c2=O)cc1`, the cytotoxicity at 10 µM was found to be 4.04%.

Consider `COc1ccc(CN2CCN(CC3CC3)[C@@H]3CS(=O)(=O)C[C@@H]32)cc1O`, for which the cytotoxicity at 10 µM is -0.931%.

Consider `COc1cc2c(cc1OC)CN(Cc1ncccc1C(=O)O)CC2`, for which the cytotoxicity at 10 µM came out at 5.31%.

Consider `CCCc1nnc(N2CCC(C3CCN(C)CC3)CC2)o1`, for which the cytotoxicity at 10 µM is -11.7%.

With `CN(CCNC(=O)c1cccnc1)S(C)(=O)=O`, the cytotoxicity at 10 µM was -0.102%.

For the compound `Cc1cc(F)ccc1OC1(C(=O)O)CCN(Cc2cccnc2)CC1`, the cytotoxicity at 10 µM came to 1.87%.

Consider `Cc1ncsc1CCN(C)C(=O)CN1CCCCCC1=O`, for which the cytotoxicity at 10 µM is -7.67%.

As for `COc1ccc(OC2CCN(C(=O)c3cnc(C)s3)CC2)cc1`, the cytotoxicity at 10 µM was -18%.

Take `Cc1ccc(-c2ccnc(N3CCC4(CC3)CNC(=O)O4)n2)c(C)n1`: the cytotoxicity at 10 µM was -6.93%.

`N#Cc1nccnc1N1CCN(CCOCc2ccccc2)CC1`: the cytotoxicity at 10 µM was -18.4%.

In the case of `CCn1ccnc1CN1CCC(Oc2ccccc2F)(C(=O)O)CC1`, the cytotoxicity at 10 µM turned out to be 6.84%.

Take `Cc1nc(C)c(Cn2ccnc2-c2cc(CN(C)C)cs2)s1`: the cytotoxicity at 10 µM is 1.99%.

For the compound `CN(C)[C@H]1CN(C(=O)CCc2cccc(F)c2)C[C@@H]1C1CC1`, the cytotoxicity at 10 µM is -1.1%.

With `COc1ccc(C(=O)n2nc(C)c(C)c2C)cc1`, the cytotoxicity at 10 µM stood at 6.06%.

`Cc1ccc2[nH]nc(C(=O)NCC3CCN(Cc4c[nH]cn4)C3)c2c1` (stereo not given): the cytotoxicity at 10 µM is -15.1%.

Consider `NC(=O)COc1cccc(C(=O)Nc2cnc3n2CCCC3)c1`, for which the cytotoxicity at 10 µM is 18.2%.

As to `O=C1O[C@@H]2CN(Cc3cccc(F)c3)C[C@@H]2N1CCCN1CCOCC1`, the cytotoxicity at 10 µM is -9.9%.

Turning to `CS(=O)(=O)N1CCCC(C(=O)Nc2cnn(Cc3ccc(F)cc3)c2)C1` (stereo not given), the cytotoxicity at 10 µM was -3.64%.

For `CCOCCCNC(=O)Cc1cccs1`, the cytotoxicity at 10 µM was -10.2%.

Take `CCNC(=O)C1CCN(Cn2nc(-c3ccc(F)cc3)oc2=O)CC1`: the cytotoxicity at 10 µM was -4.71%.

With `Cc1nccn1-c1cc(CNC(=O)CC2CCCO2)ccn1` (stereo not given), the cytotoxicity at 10 µM was 0.491%.

`CCOc1ccc(C(=O)N2CCCC2c2cnn(C)c2)cn1` (stereo not given): the cytotoxicity at 10 µM is -3.71%.

`CC(=O)NCCNC(=O)c1cnc(C(C)(C)C)s1`: the cytotoxicity at 10 µM was -2.17%.

Take `COCCN1CCC(CNC(=O)C2(c3cccc(Cl)c3)CC2)C1` (stereo not given): the cytotoxicity at 10 µM is -6.63%.

With `CCc1cnc(CN(C(C)=O)C2CCN(CC(=O)N3CCCC3)C2)o1` (stereo not given), the cytotoxicity at 10 µM was -6.63%.

As to `Cc1ccccc1OCCN1CCN(Cc2cnn(CCO)c2)CC1`, the cytotoxicity at 10 µM was -17.9%.

With `CC(C)c1n[nH]c(C2CN(C(=O)C3=COCC3)CCO2)n1` (stereo not given), the cytotoxicity at 10 µM is -7.99%.

On to `c1ccc(Cc2noc(CNC3CCc4ncnn4C3)n2)cc1` (stereo not given), for which the cytotoxicity at 10 µM is -5.99%.

Turning to `Cc1csc(N2CCN(C(=O)CCC(=O)c3ccc(C)s3)CC2)n1`, the cytotoxicity at 10 µM was -3.09%.

In the case of `Cc1cc(C)n(CC2CCCN2Cc2c(C)noc2C)n1` (stereo not given), the cytotoxicity at 10 µM is -4.08%.

Take `CCc1nc(C2CCCN2C(=O)CCn2cncn2)no1` (stereo not given): the cytotoxicity at 10 µM was -5.63%.

Take `Cc1nc(O)cc(C2CCN(Cc3ccc(F)c(F)c3)C2)n1` (stereo not given): the cytotoxicity at 10 µM was -11.3%.

Regarding `Fc1cnc(N2CCC3(CC2)CC(OCc2cccnc2)CO3)nc1` (stereo not given), the cytotoxicity at 10 µM was 2.25%.

Consider `CCO[C@@H]1CO[C@@]2(CCCN(S(=O)(=O)c3cccnc3)C2)C1`, for which the cytotoxicity at 10 µM was -0.156%.

Take `Cc1ccc(CN2CC[C@H]3[C@H]2CC(=O)N3c2cccnc2)o1`: the cytotoxicity at 10 µM came out at 5.67%.

Turning to `Fc1ccccc1CO[C@@H]1C[C@H]2CN(c3ncccn3)CCN2C1`, the cytotoxicity at 10 µM turned out to be 1.09%.

Turning to `CC(=O)N1CCC2(CC1)CN(C(=O)[C@@H]1CSCN1)c1ccc(Cl)cc12`, the cytotoxicity at 10 µM is -1.91%.
